Measurements: ChEMBL document CHEMBL3286160, “Design and synthesis of a new series of modified CH-diarylpyrimidines as drug-resistant HIV non-nucleoside reverse transcriptase inhibitors” (Eur J Med Chem, 2014)
pIC50: −log10 of the molar value.

Key:
[1] = system: Human immunodeficiency virus 2; test: Antiviral activity against HIV2 ROD infected in human MT4 cells assessed as inhibition of virus-induced cytopathogenicity after 5 days by MTT assay; assay type: functional, organism-based; conditions: Human immunodeficiency virus 2, ISOLATE ROD, MT4, 120 h
Method in brief: (§1)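 MT-4 cells in exponential growth were pelleted (5 min, 220 g) and resuspended at 6×10^5 cells/mL. They were infected at the start with 100-300 CCID50 of virus stock and exposed to serial 5-fold compound dilutions in triplicate wells. Viability was read by MTT at 540 and 690 nm after 5 days, using the median OD of three wells. EC50 is the concentration giving 50% protection from viral cytopathic effect.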

[2] = system: Human immunodeficiency virus 1; test: Antiviral activity against wild type HIV1 3B infected in human MT4 cells assessed as inhibition of virus-induced cytopathogenicity after 5 days by MTT assay; assay type: functional, organism-based; conditions: Human immunodeficiency virus 1, 3B, MT4, 120 h; method in brief: as §1
[3] = Cytotoxicity against human MT4 cells after 5 days by MTT assay; assay type: cell-based
Method in brief: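 Mock-infected MT-4 cells received culture medium in place of virus, at 6×10^5 cells/mL, run in parallel triplicate wells with serial 5-fold compound dilutions. After 5 days, MTT reduction was read at 540 and 690 nm, using the median OD of three wells. CC50 is the concentration lowering OD540 of the mock-infected control by 50%.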

[4] = system: Human immunodeficiency virus 1; test: Antiviral activity against HIV1 harboring reverse transcriptase K103N/Y181C mutant infected in human MT4 cells assessed as inhibition of virus-induced cytopathogenicity after 5 days by MTT assay; assay type: functional, organism-based; conditions: Human immunodeficiency virus 1, MT4, 120 h
Method in brief: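 MT-4 cells (6×10^5 cells/mL after spinning at 220 g for 5 min) infected with 100-300 CCID50 of the double RT mutant strain derived from wild-type LAI. Serial 5-fold compound dilutions tested in triplicate alongside mock-infected wells. Viability read by MTT at 540 and 690 nm on day 5, using the median OD of three wells. IC50 is the concentration giving 50% protection from viral cytopathic effect.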

[5] = Selectivity index, ratio of CC50 for human MT4 cells to IC50 for wild type HIV1 3B; assay type: functional
[6] = Ratio of compound selectivity index to zidovudine selectivity index for human MT4 cells
[7] = system: Human immunodeficiency virus 1; test: Ratio of zidovudine IC50 to compound IC50 for wild type HIV1 3B; assay type: functional

Compound | pIC50 [1] | pIC50 [2] | CC50 at 120 h [3] [µM] | pIC50 [4] | Ratio CC50/IC50 [5] | ratio of compound SI to zidovudine SI [6] | Ratio IC50 [7]
N#Cc1ccc(Nc2nccc(C(NN)c3ccc(C#N)cc3)n2)cc1 (stereo not given) | 5.53 | 6.63 | 40.2 | 5.23 | 172 |  | 
N#C/C=C/c1ccc(C(NN)c2ccnc(Nc3ccc(C#N)cc3)n2)cc1 (stereo not given) | 5.30 | 8.76 | 186 | 5.27 | 106367 | 7 | 4
CNC(c1ccc(C#N)cc1)c1ccnc(Nc2ccc(C#N)cc2)n1 (stereo not given) | < 3.72 | 4.82 | 189 | < 3.72 | 12 |  | 
CNC(c1ccc(/C=C/C#N)cc1)c1ccnc(Nc2ccc(C#N)cc2)n1 (stereo not given) | < 4.38 | 6.97 | 41.4 | < 4.38 | 385 |  | 
CNC(c1ccnc(Nc2ccc(C#N)cc2)n1)c1ccccc1Cl (stereo not given) | < 5.22 | 7.20 | 36.1 | < 4.44 | 571 |  | 
CCNC(c1ccc(C#N)cc1)c1ccnc(Nc2ccc(C#N)cc2)n1 (stereo not given) | < 3.80 | 4.68 | 158 | < 3.80 | 7 |  | 
CCNC(c1ccc(/C=C/C#N)cc1)c1ccnc(Nc2ccc(C#N)cc2)n1 (stereo not given) | < 4.43 | 6.72 | 37.3 | < 4.43 | 194 |  | 
CCNC(c1ccnc(Nc2ccc(C#N)cc2)n1)c1ccccc1Cl (stereo not given) | < 4.40 | 6.46 | 39.4 | < 4.40 | 113 |  | 
CCCNC(c1ccc(C#N)cc1)c1ccnc(Nc2ccc(C#N)cc2)n1 (stereo not given) | < 4.46 | ≤ 5.02 | 34.9 | < 4.46 | <=4 |  | 
CCCNC(c1ccc(/C=C/C#N)cc1)c1ccnc(Nc2ccc(C#N)cc2)n1 (stereo not given) | < 4.43 | 6.97 | 34 | < 4.43 | 319 |  | 
CCCNC(c1ccnc(Nc2ccc(C#N)cc2)n1)c1ccccc1Cl (stereo not given) | < 4.16 | 7.32 | 68.5 | < 4.16 | 1422 |  | 
CC(C)NC(c1ccc(C#N)cc1)c1ccnc(Nc2ccc(C#N)cc2)n1 (stereo not given) | < 4.16 | < 4.16 | 69.2 | < 4.16 |  |  | 
CC(C)NC(c1ccc(/C=C/C#N)cc1)c1ccnc(Nc2ccc(C#N)cc2)n1 (stereo not given) | < 4.49 | 7.10 | 32.3 | < 4.49 | 405 |  | 
CC(C)NC(c1ccnc(Nc2ccc(C#N)cc2)n1)c1ccccc1Cl (stereo not given) | < 4.45 | 7.40 | 35.5 | < 4.45 | 879 |  | 
CC(O)CNC(c1ccc(C#N)cc1)c1ccnc(Nc2ccc(C#N)cc2)n1 (stereo not given) | < 4.19 | 4.62 | > 65 | < 4.19 | >3 |  | 
CC(O)CNC(c1ccnc(Nc2ccc(C#N)cc2)n1)c1ccccc1Cl (stereo not given) | < 4.46 | 6.48 | 34.7 | < 4.46 | 105 |  | 
N#Cc1ccc(Nc2nccc(C(NC3CC3)c3ccc(C#N)cc3)n2)cc1 (stereo not given) | < 4.46 | < 4.46 | 34.7 | < 4.46 | <1 |  | 
N#C/C=C/c1ccc(C(NC2CC2)c2ccnc(Nc3ccc(C#N)cc3)n2)cc1 (stereo not given) | < 4.25 | 6.71 | 56.1 | < 4.25 | 287 |  | 
N#Cc1ccc(Nc2nccc(C(NC3CC3)c3ccccc3Cl)n2)cc1 (stereo not given) | < 4.42 | 6.92 | 37.9 | < 4.42 | 317 |  | 
CC(C)Nc1cccnc1N1CCN(C(=O)c2cc3cc(NS(C)(=O)=O)ccc3[nH]2)CC1 [DELAVIRDINE] |  | 6.09 | 43.8 |  | >54 |  | 
O=C1Nc2ccc(Cl)cc2[C@@](C#CC2CC2)(C(F)(F)F)O1 [EFAVIRENZ] |  | 7.65 |  | 6.80 | >280 |  | 
Nc1ccn([C@@H]2CS[C@H](CO)O2)c(=O)n1 [LAMIVUDINE] | 4.81 | 5.41 | > 87.2 |  | >22 |  | 
Cc1ccnc2c1NC(=O)c1cccnc1N2C1CC1 [NEVIRAPINE] |  | 7.00 | > 15 | 6.05 | >148 |  | 
Cc1cn([C@H]2C[C@H](N=[N+]=[N-])[C@@H](CO)O2)c(=O)[nH]c1=O [ZIDOVUDINE] | 8.77 | 8.18 | > 93.5 | 8.11 | >14124 |  | 
